# Calls of active or inactive are those of the source. The rule behind the calls is not given here.
# What was measured:
# Callithrix jacchus = species on record: Callithrix jacchus; assay: Inhibition of 17beta-HSD2 in common marmoset placental microsomal fraction assessed as inhibition of [3H]E2 conversion to E1 at 1 uM by scintillation counting analysis; format: microsomes; conditions: Placenta
# Method in brief: (§1)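 Cell-free assay measuring percent inhibition of the E2-to-E1 transformation. Enzyme source was the microsomal fraction of rat or mouse liver, or of Callithrix jacchus placenta for the marmoset.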
# [1] = target: T1, Estradiol 17-beta-dehydrogenase 2 (Rattus norvegicus) (UniProt Q62730); assay: Inhibition of 17beta-HSD2 in rat liver microsomal fraction assessed as inhibition of [3H]E2 conversion to E1 at 1 uM by scintillation counting analysis; format: microsomes; method in brief: as §1
# T1 sequence (whole entry): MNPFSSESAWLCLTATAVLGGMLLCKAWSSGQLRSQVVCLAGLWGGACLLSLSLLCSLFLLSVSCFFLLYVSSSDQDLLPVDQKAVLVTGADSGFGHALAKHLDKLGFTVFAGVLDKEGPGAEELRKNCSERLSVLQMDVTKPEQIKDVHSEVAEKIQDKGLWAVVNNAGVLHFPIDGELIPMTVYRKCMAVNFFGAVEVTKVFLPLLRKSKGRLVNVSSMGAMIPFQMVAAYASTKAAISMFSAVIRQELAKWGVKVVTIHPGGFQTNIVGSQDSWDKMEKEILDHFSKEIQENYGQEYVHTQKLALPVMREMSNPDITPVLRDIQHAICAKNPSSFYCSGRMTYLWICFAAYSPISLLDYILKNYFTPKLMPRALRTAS
# [2] = target: T2, 11-beta-hydroxysteroid dehydrogenase type 2 (Homo sapiens) (UniProt P80365); assay: Inhibition of human recombinant 11beta-HSD2 expressed in HEK293 cell using [1,2,6,7-3H]cortisol as substrate at 2 uM after 10 mins by scintillation counting analysis; format: cell-based
# T2 sequence (whole entry): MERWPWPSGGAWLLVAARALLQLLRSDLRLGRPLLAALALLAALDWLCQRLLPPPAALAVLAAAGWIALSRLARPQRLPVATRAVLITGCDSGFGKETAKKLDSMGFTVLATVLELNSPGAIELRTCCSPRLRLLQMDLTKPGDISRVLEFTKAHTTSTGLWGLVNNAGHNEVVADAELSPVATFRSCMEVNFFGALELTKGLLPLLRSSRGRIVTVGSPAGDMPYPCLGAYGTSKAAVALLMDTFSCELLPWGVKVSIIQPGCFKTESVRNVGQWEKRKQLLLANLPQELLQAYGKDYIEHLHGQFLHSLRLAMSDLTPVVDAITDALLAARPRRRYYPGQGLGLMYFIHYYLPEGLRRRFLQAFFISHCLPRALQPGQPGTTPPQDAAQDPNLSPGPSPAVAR
# Method in brief: (§2)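 Recombinant human 11β-HSD1 or 11β-HSD2 stably transfected in HEK-293 cells, following a previously described procedure.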
# [3] = target: T3, Estradiol 17-beta-dehydrogenase 2 (Mus musculus) (UniProt P51658); assay: Inhibition of 17beta-HSD2 in mouse liver microsomal fraction assessed as inhibition of [3H]E2 conversion to E1 at 1 uM by scintillation counting analysis; format: microsomes; method in brief: as §1
# T3 sequence (whole entry): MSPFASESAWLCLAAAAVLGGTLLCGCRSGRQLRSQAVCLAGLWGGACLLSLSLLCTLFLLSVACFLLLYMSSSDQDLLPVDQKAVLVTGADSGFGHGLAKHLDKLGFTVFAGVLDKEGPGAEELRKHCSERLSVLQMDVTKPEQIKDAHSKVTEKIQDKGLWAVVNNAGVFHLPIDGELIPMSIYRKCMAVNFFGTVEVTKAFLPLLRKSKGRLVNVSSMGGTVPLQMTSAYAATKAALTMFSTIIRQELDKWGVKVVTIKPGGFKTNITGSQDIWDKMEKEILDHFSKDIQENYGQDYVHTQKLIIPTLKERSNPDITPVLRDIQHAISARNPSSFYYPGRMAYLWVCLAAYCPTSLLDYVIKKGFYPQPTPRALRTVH
# MDA-MB-231 = assay: Cytotoxicity against human MDA-MB-231 cells at 50 uM after 3 hrs by MTT assay; format: cell-based; conditions: mda-mb-231, 3 h
# Method in brief: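 MTT conversion read-out, following Denisot et al. Tested at 2.5, 10 and 50 µM with 3 h incubation.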
# [4] = target: T4, Peroxisomal multifunctional enzyme type 2 (Homo sapiens) (UniProt P51659); assay: Inhibition of human recombinant 17beta-HSD4 SDR domain expressed in Escherichia coli using [6,7-3H]E2 as substrate at 1 uM by scintillation counting analysis
# T4 sequence (whole entry): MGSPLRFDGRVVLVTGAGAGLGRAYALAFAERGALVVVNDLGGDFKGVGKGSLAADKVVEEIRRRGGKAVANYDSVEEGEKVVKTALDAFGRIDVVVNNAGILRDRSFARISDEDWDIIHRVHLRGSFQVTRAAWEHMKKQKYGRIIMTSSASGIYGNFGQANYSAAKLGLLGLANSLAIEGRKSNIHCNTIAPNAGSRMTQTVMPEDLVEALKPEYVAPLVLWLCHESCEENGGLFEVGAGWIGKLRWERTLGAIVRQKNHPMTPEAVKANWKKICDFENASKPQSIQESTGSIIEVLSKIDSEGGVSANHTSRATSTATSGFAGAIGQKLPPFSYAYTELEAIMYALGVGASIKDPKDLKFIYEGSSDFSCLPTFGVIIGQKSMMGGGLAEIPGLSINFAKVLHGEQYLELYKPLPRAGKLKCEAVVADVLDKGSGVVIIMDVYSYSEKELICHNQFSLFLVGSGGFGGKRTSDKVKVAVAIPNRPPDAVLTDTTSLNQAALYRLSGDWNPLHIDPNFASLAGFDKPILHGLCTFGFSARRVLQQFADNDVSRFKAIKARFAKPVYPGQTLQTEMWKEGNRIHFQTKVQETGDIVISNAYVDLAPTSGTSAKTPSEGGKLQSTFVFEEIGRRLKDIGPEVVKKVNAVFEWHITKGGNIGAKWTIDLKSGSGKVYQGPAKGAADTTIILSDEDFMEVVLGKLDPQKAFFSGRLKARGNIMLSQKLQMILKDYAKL
# [5] = target: 11-beta-hydroxysteroid dehydrogenase 1 (Homo sapiens, UniProt P28845); assay: Inhibition of human recombinant 11beta-HSD1 expressed in HEK293 cell using [1,2-3H]Cortisone as substrate at 2 uM after 10 mins by scintillation counting analysis; format: cell-based; method in brief: as §2
# Sequence of 11-beta-hydroxysteroid dehydrogenase 1 (P28845 whole entry, looked up): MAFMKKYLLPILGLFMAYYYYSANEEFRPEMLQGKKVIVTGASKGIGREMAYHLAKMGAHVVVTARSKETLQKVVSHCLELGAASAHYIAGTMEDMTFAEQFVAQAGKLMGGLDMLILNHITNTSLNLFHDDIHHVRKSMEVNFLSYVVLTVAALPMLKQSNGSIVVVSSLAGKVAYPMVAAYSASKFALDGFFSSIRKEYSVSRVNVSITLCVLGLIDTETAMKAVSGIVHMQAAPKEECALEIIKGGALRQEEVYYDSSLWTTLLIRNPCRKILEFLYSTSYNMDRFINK
# [6] = target: T5, 17-beta-hydroxysteroid dehydrogenase type 1 (Homo sapiens) (UniProt P14061); conditions: at 1 µM;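 also: enzyme source was human placental cytosol with tritiated estrone as substrate, 10 min reaction, conversion quantified by HPLC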
# T5 sequence (whole entry): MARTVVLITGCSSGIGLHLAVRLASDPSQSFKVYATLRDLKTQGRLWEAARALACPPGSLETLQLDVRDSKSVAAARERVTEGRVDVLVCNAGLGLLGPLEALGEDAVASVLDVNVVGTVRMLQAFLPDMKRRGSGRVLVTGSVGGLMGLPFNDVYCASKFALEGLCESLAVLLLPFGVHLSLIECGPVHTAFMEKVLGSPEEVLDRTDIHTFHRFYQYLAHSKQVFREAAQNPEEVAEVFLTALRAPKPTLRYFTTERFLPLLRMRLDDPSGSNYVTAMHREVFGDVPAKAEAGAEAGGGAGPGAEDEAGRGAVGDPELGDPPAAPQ
Compound,inhibition (Callithrix jacchus),inhibition [1],inhibition [2],inhibition [3],Activity (MDA-MB-231),inhibition [4],inhibition [5],inhibition [6]
COc1cccc(-c2ccc(C(=O)N(C)Cc3cccc(O)c3)s2)c1F,47%,25%,10%,65%,Non-toxic,inactive,68%,< 10%
COc1cccc(N(C)C(=O)c2ccc(-c3cccc(OC)c3F)s2)c1,45%,inactive,8%,26%,Non-toxic,inactive,9%,17%

# Reference: ChEMBL document CHEMBL2321834 (J Med Chem, 2013)
